In ChEMBL document CHEMBL2321876:
The source made the active and inactive calls. No rule for the calls is given here.

Experiments:
[1] = Displacement of Fl-Sal-AMS from Acinetobacter baumanni BasE expressed in Escherichia coli after 30 mins by fluorescence polarization assay; design: species or system Acinetobacter baumannii
Acinetobacter baumannii [2] = assay: Antibacterial activity against Acinetobacter baumannii ATCC 19606 using iron-replete M9 minimal media after 15 hrs by broth microdilution assay; assay type: functional, organism-based; settings: ATCC 19606 = CIP 70.34 = JCM 6841
Procedure, shortened: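 ATCC 19606 grown overnight at 30 °C on LB agar, washed twice in dipyridyl-containing M9/casamino acids medium, then diluted to A600 0.0003 in M9 minimal medium with 0.2% casamino acids plus 200 μM FeCl3. Inhibitors from DMSO at 100 μM final, in triplicate. Controls were tetracycline (100 ng/mL) and 1% DMSO. Incubated at 30 °C, A600 measured at 15 h.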

Acinetobacter baumannii [3] = assay: Antibacterial activity against Acinetobacter baumannii ATCC 19606 using iron-deficient M9 minimal media after 15 hrs by broth microdilution assay; assay type: functional, organism-based; settings: ATCC 19606 = CIP 70.34 = JCM 6841
Procedure, shortened: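 ATCC 19606 grown overnight at 30 °C on LB agar, washed twice and resuspended in M9 minimal medium with 0.2% casamino acids and 200 μM dipyridyl. Inoculated at A600 0.0003 in this medium plus 1 μM FeCl3. Inhibitors from DMSO at 100 μM final, in triplicate. Tetracycline (100 ng/mL) and 1% DMSO as controls. Incubated at 30 °C; A600 read at 15 h.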

[4] = Displacement of Fl-Sal-AMS from Mycobacterium tuberculosis MbtA expressed in Escherichia coli after 30 mins by fluorescence polarization assay

O=c1cc(-c2ccccc2)[nH]c2c1cnn2Cc1ccncc1
Kd ([1]; read-out: Kd): > 100 µM | Activity (Acinetobacter baumannii [2]): inactive | Activity (Acinetobacter baumannii [3]): inactive

O=C(O)c1cc(-c2cc3ccccc3s2)nc2c1cnn2Cc1ccncc1
Activity (Acinetobacter baumannii [2]): inactive | Activity (Acinetobacter baumannii [3]): inactive

CC(C)n1ncc2c(C(=O)O)cc(-c3ccccc3)nc21
Kd ([1]; read-out: Kd): > 500 µM | Activity (Acinetobacter baumannii [2]): inactive | Activity (Acinetobacter baumannii [3]): inactive

O=C(O)c1cc(-c2ccc(-c3ccc(Cl)nc3)nc2)nc2c1cnn2Cc1ccncc1
Activity (Acinetobacter baumannii [2]): inactive | Activity (Acinetobacter baumannii [3]): inactive

O=C(O)c1cc(N2CCOCC2)nc2c1cnn2Cc1ccncc1
Kd ([1]; read-out: Kd): 1.45 µM | Kd [4]: 29.1 µM | Activity (Acinetobacter baumannii [2]): inactive | Activity (Acinetobacter baumannii [3]): inactive

O=C(O)c1cc(=O)[nH]c2c1cnn2Cc1ccncc1
Kd ([1]; read-out: Kd): > 100 µM | Activity (Acinetobacter baumannii [2]): inactive | Activity (Acinetobacter baumannii [3]): inactive

O=C(O)c1cc(-c2ccccc2)nc2[nH]ncc12
Kd ([1]; read-out: Kd): > 100 µM | Activity (Acinetobacter baumannii [2]): inactive | Activity (Acinetobacter baumannii [3]): inactive

O=C(O)c1cc(-c2ccc(Cl)cc2)nc2c1cnn2Cc1ccncc1
Activity (Acinetobacter baumannii [2]): inactive | Activity (Acinetobacter baumannii [3]): inactive

O=C(O)c1cc(-c2cccc(O)c2)nc2c1cnn2Cc1ccncc1
Kd ([1]; read-out: Kd): 0.124 µM | Kd [4]: 7.67 µM | Activity (Acinetobacter baumannii [2]): inactive | Activity (Acinetobacter baumannii [3]): inactive

O=C(O)c1cc(-c2ccccc2-c2ccccc2Cl)nc2c1cnn2Cc1ccncc1
Kd ([1]; read-out: Kd): 19.7 µM | Kd [4]: > 50 µM | Activity (Acinetobacter baumannii [2]): inactive | Activity (Acinetobacter baumannii [3]): inactive

N#Cc1ccc(-c2cc(C(=O)O)c3cnn(Cc4ccncc4)c3n2)cc1
Activity (Acinetobacter baumannii [2]): inactive | Activity (Acinetobacter baumannii [3]): inactive

O=C(O)c1ccc(-c2cc(C(=O)O)c3cnn(Cc4ccncc4)c3n2)cc1O
Activity (Acinetobacter baumannii [2]): inactive | Activity (Acinetobacter baumannii [3]): inactive

O=C(O)c1cc(-c2ccc(C(F)(F)F)cc2)nc2c1cnn2Cc1ccncc1
Activity (Acinetobacter baumannii [2]): inactive | Activity (Acinetobacter baumannii [3]): inactive

CSc1ccc(-c2cc(C(=O)O)c3cnn(Cc4ccncc4)c3n2)cc1
Activity (Acinetobacter baumannii [2]): inactive | Activity (Acinetobacter baumannii [3]): inactive

CC(=O)c1ccc(-c2cc(C(=O)O)c3cnn(Cc4ccncc4)c3n2)cc1
Activity (Acinetobacter baumannii [2]): inactive | Activity (Acinetobacter baumannii [3]): inactive

CCCCCCCCCCCCCCCCOc1ccc(-c2cc(C(=O)O)c3cnn(Cc4ccncc4)c3n2)cc1
Kd [1]: ND(Insoluble) | Activity (Acinetobacter baumannii [2]): inactive | Activity (Acinetobacter baumannii [3]): inactive

COc1ccc(Cn2ncc3c(C(=O)O)cc(Nc4ccccc4)nc32)cc1
Kd ([1]; read-out: Kd): > 100 µM | Activity (Acinetobacter baumannii [2]): inactive | Activity (Acinetobacter baumannii [3]): inactive

CC(=O)c1ccc(-c2cc(C(=O)O)c3cnn(Cc4ccncc4)c3n2)s1
Activity (Acinetobacter baumannii [2]): inactive | Activity (Acinetobacter baumannii [3]): inactive

CCn1ncc2c(C(=O)O)cc(-c3ccccc3)nc21
Kd ([1]; read-out: Kd): > 500 µM | Activity (Acinetobacter baumannii [2]): inactive | Activity (Acinetobacter baumannii [3]): inactive

O=C(O)c1cc(-c2ccc([N+](=O)[O-])cc2)nc2c1cnn2Cc1ccncc1
Activity (Acinetobacter baumannii [2]): inactive | Activity (Acinetobacter baumannii [3]): inactive

O=C(O)c1cc(-c2ccccc2)nc2c1cnn2Cc1ccco1
Kd ([1]; read-out: Kd): > 100 µM | Activity (Acinetobacter baumannii [2]): inactive | Activity (Acinetobacter baumannii [3]): inactive

O=C(O)c1cc(-c2ccccc2)nc2c1cnn2Cc1ccccc1
Kd ([1]; read-out: Kd): > 100 µM | Activity (Acinetobacter baumannii [2]): inactive | Activity (Acinetobacter baumannii [3]): inactive

CS(=O)(=O)c1ccc(-c2cc(C(=O)O)c3cnn(Cc4ccncc4)c3n2)cc1
Activity (Acinetobacter baumannii [2]): inactive | Activity (Acinetobacter baumannii [3]): inactive

O=C(O)c1cc(-c2ccccc2)nc2c1cnn2Cc1cccnc1
Kd ([1]; read-out: Kd): > 100 µM | Activity (Acinetobacter baumannii [2]): inactive | Activity (Acinetobacter baumannii [3]): inactive

COc1ccc(Cn2ncc3c(C(=O)O)cc(-c4ccccc4)nc32)cc1
Kd ([1]; read-out: Kd): > 100 µM | Activity (Acinetobacter baumannii [2]): inactive | Activity (Acinetobacter baumannii [3]): inactive

O=C(O)c1cc(-c2ccc(Br)cc2)nc2c1cnn2Cc1ccncc1
Activity (Acinetobacter baumannii [2]): inactive | Activity (Acinetobacter baumannii [3]): inactive

O=C(O)c1cc(-c2ccc(Cl)nc2)nc2c1cnn2Cc1ccncc1
Activity (Acinetobacter baumannii [2]): inactive | Activity (Acinetobacter baumannii [3]): inactive
